Results as given in ChEMBL document CHEMBL1134902, “Quinoline-3-carbothioamides and related compounds as novel immunomodulating agents” (2002).

How the values were obtained:
Assay type in all cases: functional
Mus musculus [1] = assay: Activity expressed as percent inhibition of anti-TNP IgM level in TNP-LPS immunized mice, at a dose of 10 mg/kg perorally; conditions: route oral
Procedure, shortened: (§1)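 Female (C57BL/6 × DBA/2)F1 mice, 6 weeks old, immunized i.v. with TNP-LPS on day 0, then randomized (7/group). Compound given orally on days 0 and 1. Serum taken on day 4 and anti-TNP IgM measured by ELISA. Result given as % inhibition of IgM level versus control, with significance by Student's t-test.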

Mus musculus [2] = assay: Antinephritic activity against Graft-Versus-Host Disease (GVHD) induced (C57BL/6DBA/2)F1 mice at a dose of 32 mg/kg administered perorally; conditions: route oral
Procedure, shortened: (§2)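 Chronic GVHD induced in 6-week-old female (C57BL/6 × DBA/2)F1 mice by two injections of DBA/2 spleen cells (5 × 10⁷ each), given 5 days apart. Oral dosing once daily for 8 weeks, starting 3 days after the second injection. Urinary albumin measured after the last dose by single radial immunodiffusion with rabbit anti-mouse albumin antiserum. 10 mice/group; % inhibition of proteinuria; Student's t-test.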

Mus musculus [3] = assay: Activity was expressed as percent inhibition of anti-TNP IgM level in TNP-LPS immunized mice, at a dose of 1 mg/kg perorally; conditions: route oral; procedure, shortened: as §1
Mus musculus [4] = assay: Activity was expressed as percent inhibition of anti-TNP IgM level in TNP-LPS immunized mice, at a dose of 0.1 mg/kg perorally; conditions: route oral; procedure, shortened: as §1
Mus musculus [5] = assay: Antinephritic activity against Graft-Versus-Host Disease (GVHD) induced (C57BL/6DBA/2) F1 mice at a dose of 32 mg/kg administered perorally; conditions: route oral; procedure, shortened: as §2
Mus musculus [6] = assay: Activity was expressed as percent inhibition of anti-TNP IgM level in TNP-LPS immunized mice, at a dose of 100 mg/kg perorally; conditions: route oral; procedure, shortened: as §1
Mus musculus [7] = assay: Inhibition of anti-DNA antibody in autoimmune diseased MRL/I mice at a dose of 0.32 mg/Kg administered perorally; conditions: po
Mus musculus [8] = assay: Inhibition of histological score (Nephritis in the kidneys) in the autoimmune diseased MRL/l mice at a dose of 3.2 mg/Kg administered perorally; conditions: po
Mus musculus [9] = assay: Inhibition of histological score (Nephritis in the kidneys) in the autoimmune diseased MRL/l mice at a dose of 0.32 mg/kg administered perorally; conditions: route oral
Mus musculus [10] = assay: Inhibition of anti-DNA antibody in autoimmune diseased MRL/I mice at a dose of 3.2 mg/kg administered perorally; conditions: route oral
Mus musculus [11] = assay: Inhibition of anti-DNA antibody in autoimmune diseased MRL/I mice at a dose of 1 mg/kg administered perorally; conditions: route oral
Mus musculus [12] = assay: Inhibition of histological score (Nephritis in the kidneys) in the autoimmune diseased MRL/l mice at a dose of 1 mg/Kg administered perorally; conditions: po
Mus musculus [13] = assay: Activity was expressed as percent inhibition of anti-TNP IgM level in TNP-LPS immunized mice, at a dose of 0.01 mg/kg perorally; conditions: route oral; procedure, shortened: as §1

Row | SMILES | inhibition in vivo at 10 mg/kg (Mus musculus [1]) [%] | inhibition in vivo at 32 mg/kg (Mus musculus [2]) [%] | further results
1 | CN1C(=O)/C(=C(/S)N(C)c2cccs2)C(=O)c2cc(Cl)ccc21 | 19 | – | –
2 | CN1C(=O)/C(=C(/S)N(C)c2ccccc2)C(=O)c2cc(OC(F)(F)F)ccc21 | 19 | – | –
3 | C=CCN(C(=S)c1c(O)c2cc(Cl)ccc2n(C)c1=O)c1ccccc1 | – | 96 | –
4 | COc1ccc2c(c1)c(O)c(C(=S)N(C)c1ccccc1)c(=O)n2C | 31 | 99 | –
5 | CSc1ccc2c(c1)c(=O)c(C(=O)N(C)c1ccccc1)c(S)n2C | – | 96 | –
6 | CS/C(=N\c1ccccc1)c1c(O)c2cc(SC)ccc2n(C)c1=O | – | 84 | –
7 | CN1C(=O)/C(=C(/S)N(C)c2ccc(OC(F)(F)F)cc2)C(=O)c2cc(Cl)ccc21 | 39 | – | –
8 | CN1C(=O)/C(=C(/S)N(C)c2ccc(Br)cc2)C(=O)c2cc(Cl)ccc21 | 50 | – | –
9 | Cc1cc(Cl)cc2c1N(C)C(=O)/C(=C(/S)N(C)c1ccccc1)C2=O | 17 | – | –
10 | Cc1ccc2c(c1)C(=O)/C(=C(\S)N(C)c1ccccc1)C(=O)N2C | 20 | – | –
11 | CN1C(=O)/C(=C(/S)N(C)c2ccccc2)C(=O)c2cc(-n3cccc3)ccc21 | -10 | – | –
12 | CSCCN(C(=O)c1c(O)c2cc(SC)ccc2n(C)c1=O)c1ccccc1 | – | 65 | –
13 | CSc1ccc2c(c1)c(O)c(C(=S)N(C)c1ccccc1)c(=O)n2C | 32 | 99 | –
14 | CN1C(=O)/C(=C(/S)N(C)c2cccc(Cl)c2)C(=O)c2cc(Cl)ccc21 | 63 | – | –
15 | CSc1ccc2c(c1)c(O)c(C(=O)N(C)c1ccccc1)c(=O)n2C | 67 | – | inhibition in vivo at 1 mg/kg (Mus musculus [3]): 50%; inhibition in vivo at 0.1 mg/kg (Mus musculus [4]): 18%; inhibition in vivo at 32 mg/kg (Mus musculus [5]): 100%
16 | CN1C(=O)/C(=C(/S)N(C)c2ccc(F)c(F)c2)C(=O)c2cc(Cl)ccc21 | 62 | – | –
17 | CN1C(=O)/C(=C(/S)N(C)c2ccccc2)C(=O)c2ccccc21 | – | 85 | –

Row | SMILES | inhibition in vivo at 10 mg/kg (Mus musculus [1]) [%] | inhibition in vivo at 32 mg/kg (Mus musculus [2]) [%] | further results
18 | Cn1c(=O)c(/C(S)=N/c2ccccc2)c(O)c2cc(Cl)ccc21 | 38 | – | –
19 | CSc1ccc2c(c1)c(=O)c(C(=S)N(C)c1ccccc1)c(S)n2C | – | 37 | –
20 | CSc1ccc(N(C)C(=O)c2c(O)c3cc(SC)ccc3n(C)c2=O)cc1 | – | 87 | –
21 | COc1cccc(N(C)/C(S)=C2/C(=O)c3cc(Cl)ccc3N(C)C2=O)c1 | 30 | 74 | –
22 | CN1C(=O)/C(=C(/S)N(C)c2ccccc2)C(=O)c2cc(Br)ccc21 | 56 | 98 | –
23 | CN1C(=O)/C(=C(/S)N(C)c2ccc(F)cc2)C(=O)c2cc(Cl)ccc21 | 54 | – | –
24 | CN1C(=O)/C(=C(/S)N(C)c2cccc(C(F)(F)F)c2)C(=O)c2cc(Cl)ccc21 | 29 | – | –
25 | CN1C(=O)/C(=C(/S)N(C)c2ccccc2)C(=O)c2ccc(Cl)cc21 | – | -23 | –
26 | COCCCN(/C(S)=C1/C(=O)c2cc(Cl)ccc2N(C)C1=O)c1ccccc1 | 31 | – | –
27 | Cc1ccc(N(C)/C(S)=C2/C(=O)c3cc(Cl)ccc3N(C)C2=O)cc1 | 23 | – | –
28 | CN(C(=O)c1c(O)c2ccccc2n(C)c1=O)c1ccccc1 [ROQUINIMEX] | 41 | – | inhibition in vivo at 1 mg/kg (Mus musculus [3]): 13%; inhibition in vivo at 100 mg/kg (Mus musculus [6]): 49%
29 | CSc1ccc2c(c1)c(O)c(S(=O)(=O)N(C)c1ccccc1)c(=O)n2C | – | 53 | –
30 | CN1C(=O)/C(=C(/S)N(C)c2ccccc2)C(=O)c2cc(Cl)ccc21 | 64 | 100 | inhibition in vivo at 0.32 mg/kg (Mus musculus [7]): 52%; inhibition in vivo at 3.2 mg/kg (Mus musculus [8]): 85%; inhibition in vivo at 1 mg/kg (Mus musculus [3]): 33%; inhibition in vivo at 0.32 mg/kg (Mus musculus [9]): 67%; inhibition in vivo at 3.2 mg/kg (Mus musculus [10]): 83%; inhibition in vivo at 1 mg/kg (Mus musculus [11]): 73%; inhibition in vivo at 1 mg/kg (Mus musculus [12]): 85%; inhibition in vivo at 0.1 mg/kg (Mus musculus [4]): 22%; inhibition in vivo at 0.01 mg/kg (Mus musculus [13]): -3%; inhibition in vivo at 100 mg/kg (Mus musculus [6]): 77%
31 | Cn1c(=O)c(C(=S)N(c2ccccc2)C(C)(C)C)c(O)c2cc(Cl)ccc21 | 11 | – | –
32 | CN1C(=O)/C(=C(/S)N(C)c2ccc(Cl)cc2)C(=O)c2cc(Cl)ccc21 | 47 | – | –
33 | COc1ccc(N(C)/C(S)=C2/C(=O)c3cc(Cl)ccc3N(C)C2=O)cc1 | 45 | 97 | –
